{"data": "Measured values gathered from unrelated publications", "note": "Compare with care: the assays were run in different laboratories."}
{"Structure (SMILES)": "CN(Cc1ccc(C(C)(C)C)cc1)Cc1cccc2ccccc12", "organism": "Trichophyton mentagrophytes", "assay": "microbial growth, disc diffusion", "system": "ATCC18748", "setting": "0.0005 µg/mL, 72 h", "measurement": "inhibition zone", "result": "14.5 mm"}
{"Structure (SMILES)": "O=C1C=C2NCCc3c[nH]c(c32)C1=O", "organism": "Babesia divergens", "assay": "parasite growth, SYBR Green", "setting": "60 h, blood stage", "measurement": "IC50", "result": "10000 nM"}
{"Structure (SMILES)": "CN(Cc1ccc(C2(C(F)(F)F)CC2)cc1)Cc1cccc2ccccc12", "organism": "Trichophyton mentagrophytes", "assay": "microbial growth, disc diffusion", "system": "ATCC18748", "setting": "0.001 µg/mL, 72 h", "measurement": "inhibition zone", "result": "8.5 mm"}
{"Structure (SMILES)": "N#Cc1c(-c2ccc(OCc3ccccc3)cc2)c(C(N)=O)c(N)n(N)c1=O", "organism": "Enterobacter cloacae", "assay": "microbial growth, well diffusion", "system": "ATCC23355", "setting": "500 µg/mL", "measurement": "inhibition zone", "result": "10 mm"}
{"Structure (SMILES)": "C[C@@H]1[C@H](O)[C@@H](C)/C=C/C=C/C=C/C=C/C=C/C=C/C=C/[C@H](O[C@@H]2O[C@H](C)[C@@H](O)[C@H](N)[C@@H]2O)C[C@@H]2O[C@](O)(C[C@@H](O)C[C@@H](O)[C@H](O)CC[C@@H](O)C[C@@H](O)CC(=O)O[C@H]1C)C[C@H](O)[C@H]2C(=O)O", "organism": "Trichophyton mentagrophytes", "assay": "microbial growth, broth dilution", "system": "ATCC9533", "setting": "96 h", "measurement": "MIC", "result": "8 µg/mL"}
{"Structure (SMILES)": "NC1=CC2=NCCc3c[nH]c(c32)C1=O", "organism": "Babesia divergens", "assay": "parasite growth, SYBR Green", "setting": "60 h, blood stage", "measurement": "IC50", "result": "411 nM"}
{"Structure (SMILES)": "CN(C)c1ccc(-c2c(C(N)=S)c(N)n(N)c(=O)c2C#N)cc1", "organism": "Enterobacter cloacae", "assay": "microbial growth, well diffusion", "system": "ATCC23355", "setting": "500 µg/mL", "measurement": "inhibition zone", "result": "14 mm"}
{"Structure (SMILES)": "COC(CNC1=CC2=NCCc3c[nH]c(c32)C1=O)c1c[nH]c2ccccc12 (stereo not drawn)", "organism": "Babesia divergens", "assay": "parasite growth, SYBR Green", "setting": "60 h, blood stage", "measurement": "IC50", "result": "578 nM"}
{"Structure (SMILES)": "N#Cc1c(-c2ccc(Cl)cc2Cl)c(C(N)=O)c(N)n(N)c1=O", "organism": "Enterobacter cloacae", "assay": "microbial growth, well diffusion", "system": "ATCC23355", "setting": "500 µg/mL", "measurement": "inhibition zone", "result": "14 mm"}
